# From ChEMBL document CHEMBL2069224, “Synthesis and cytotoxic activity of non-naturally substituted 4-oxycoumarin derivatives” (Bioorg Med Chem Lett, 2012)
# Active and inactive are the calls of the source. No cut-off for these calls is given here.
# What was measured:
# [1] = system: MCF7; experiment: Cytotoxicity against human MCF7 cells assessed as cell viability at 10 uM after 72 hrs by WST1 assay relative to control; assay type: functional; conditions: MCF7, 72 h, read-out: Activity
# Procedure, shortened: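 After 24 h attachment, MCF-7 cells (RPMI 1640, 10% FBS, L-glutamine, antibiotics, 37 °C, 5% CO2) were exposed 72 h to a single 10 µM concentration. WST-1 was added at 1/10 volume, incubated 60 min at 37 °C, and absorbance read at 450 nm. Viability is expressed as % of vehicle-treated cells, from three independent experiments each in triplicate.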
# [2] = system: HL-60; experiment: Cytotoxicity against human HL60 cells assessed as cell viability at 10 uM after 72 hrs by WST1 assay relative to control; assay type: functional; conditions: HL-60, 72 h, read-out: Activity
# Procedure, shortened: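 Suspension HL-60 cells were kept in IMDM with 20% FBS, L-glutamine and antibiotics at 37 °C under 5% CO2. They were seeded without an attachment wait and exposed 72 h to a single 10 µM concentration. WST-1 was added at 1/10 volume, incubated 60 min at 37 °C, and formazan read at 450 nm. Viability is given as % of vehicle-treated cells, from three independent experiments in triplicate.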
# [3] = system: MCF7; experiment: Cytotoxicity against human MCF7 cells after 72 hrs by WST1 assay in presence of 20% FBS; assay type: functional, cell-based; conditions: MCF7, 72 h
# Procedure, shortened: (§1)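 MCF-7 cells from ATCC were grown in RPMI 1640 with 10% FBS, 2 mM L-glutamine and antibiotics at 37 °C under 5% CO2. They were seeded in 96-well plates, allowed to attach 24 h, then treated 72 h at 0.01–100 µM in 10% or 20% FBS. WST-1 was added at 1/10 volume for 60 min at 37 °C and A450 read. IC50 came from nonlinear least-squares fitting of % viability vs vehicle.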
# [4] = system: HL-60; experiment: Cytotoxicity against human HL60 cells after 72 hrs by WST1 assay in presence of 20% FBS; assay type: functional, cell-based; conditions: HL-60, 72 h
# Procedure, shortened: (§2)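 HL-60 cells from ATCC were grown in IMDM with 2 mM L-glutamine, 20% FBS, amphotericin B, penicillin and streptomycin at 37 °C under 5% CO2. Suspension cells were seeded without an attachment wait, then treated 72 h at 0.01–100 µM in 10% or 20% FBS. WST-1 was added at 1/10 volume for 60 min at 37 °C and A450 read. IC50 came from a nonlinear least-squares fit of % viable cells vs vehicle.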
# [5] = system: U-937; experiment: Cytotoxicity against human U937 cells after 72 hrs by WST1 assay in presence of 20% FBS; assay type: functional, cell-based; conditions: U-937, 72 h
# Procedure, shortened: (§3)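 Cells were cultured with 10% FBS. Viability runs used 10% or 20% FBS and 72 h exposure over 0.01–100 µM. WST-1 cleavage to formazan was read at 450 nm. % viable cells vs vehicle was fitted by nonlinear least squares to give IC50.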
# [6] = Cytotoxicity against mouse Neuro2a cells after 72 hrs by WST1 assay in presence of 20% FBS; assay type: functional, cell-based; conditions: N2a; procedure, shortened: as §3
# [7] = system: HL-60; experiment: Cytotoxicity against human HL60 cells after 72 hrs by WST1 assay in presence of 10% FBS; assay type: functional, cell-based; procedure, shortened: as §2
# [8] = system: U-937; experiment: Cytotoxicity against human U937 cells after 72 hrs by WST1 assay in presence of 10% FBS; assay type: functional, cell-based; procedure, shortened: as §3
# [9] = system: N2a; experiment: Cytotoxicity against mouse Neuro2a cells after 72 hrs by WST1 assay in presence of 10% FBS; assay type: functional, cell-based; procedure, shortened: as §3
# [10] = Solubility of the compound in RPMI 1640 medium by microscopic analysis; assay type: physicochemical
# Procedure, shortened: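 Compound solubility in the assay medium was judged by microscopic inspection.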
# [11] = system: MCF7; experiment: Cytotoxicity against human MCF7 cells after 72 hrs by WST1 assay in presence of 10% FBS; assay type: functional, cell-based; procedure, shortened: as §1
Compound,viability at 10 µM [1] [%],viability at 10 µM [2] [%],also measured
COc1ccc(-c2c(O)c3cc(C)ccc3oc2=O)c(OC)c1,69,74.4,
COc1ccc2c(O)cc(=O)oc2c1OC,114,28.9,IC50 [3]: 62.3 µM; IC50 [4]: 9.1 µM; IC50 [5]: 4.3 µM; IC50 [6]: 1400 nM; Activity [7]: Active; Activity [8]: Active; Activity [9]: Active; solubility [10]: 100 µM
O=c1oc2ccccc2c(OCc2ccccc2)c1-c1ccccc1,113,94.7,
O=c1ccc2ccccc2o1 [COUMARIN],,,IC50 [3]: > 50 µM; IC50 [4]: > 50 µM; IC50 [5]: > 50 µM; IC50 [6]: > 50000 nM
COc1ccc(-c2c(O)c3cc(C)ccc3oc2=O)cc1,106,83.9,
COc1cc(OC)c2c(O)cc(=O)oc2c1,17.1,23.2,IC50 [3]: 2.1 µM; IC50 [4]: 2 µM; IC50 [5]: 0.21 µM; IC50 [6]: 550 nM; Activity [11]: Active; Activity [7]: Active; Activity [8]: Active; Activity [9]: Active; solubility [10]: 20 µM
Cc1ccc2oc(=O)cc(OCc3ccccc3)c2c1,104,76,
Cc1ccc2oc(=O)c(-c3ccccc3)c(O)c2c1,72.6,73.9,
CC/C(=C(\c1ccccc1)c1ccc(OCCN(C)C)cc1)c1ccccc1 [TAMOXIFEN],,,IC50 [3]: 8.6 µM; IC50 [4]: 14.3 µM
Cc1ccc2oc(=O)c(-c3ccccc3)c(OCc3ccccc3)c2c1,53.5,92.3,
COc1ccc(-c2c(O)c3ccccc3oc2=O)cc1,115,86.6,
COc1ccc(-c2c(O)c3ccccc3oc2=O)c(OC)c1,91.9,100,
O=c1cc(OCc2ccccc2)c2ccccc2o1,95,72.7,
O=c1oc2ccccc2c(O)c1-c1ccccc1,96.7,73.4,
